Results on three compounds are retold here after ChEMBL document CHEMBL1150591, “Structure and absolute stereochemistry of hectochlorin, a potent stimulator of actin assembly” (J Nat Prod, 2002).

Each structure is given as a SMILES string. Activity calls are given as the source filed them. The rule behind the calls is not given here.

Test [1] concerns PtK2. Kind of test: Effect on actin cytoskeleton in rat kangaroo PtK2 cells assessed as increase in binucleated cells at 1 to 10 uM after 24 hrs by immunofluorescence analysis. The class given is functional, cell-based. The note with it: Potorous tridactylus. The method in brief:
(§1)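 PtK2 cells were treated 24 h at 37 °C, then stained with FITC-anti-β-actin antibody (clone Ac-15) and DAPI. Cells were viewed under a 40× oil objective. FITC-phalloidin staining was also used.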

The subject of test [2] is Escherichia coli. In words: Antimicrobial activity against Escherichia coli ATCC 1775 by standard paper sensitivity disk-agar plate method. The class given is functional, organism-based. The method in brief: (§2)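 Paper disks of 6 mm diameter placed on seeded agar plates; activity assessed by standard disk-agar sensitivity method.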
Test [3] can be described thus: Antiproliferative activity against human NCI60 cells. The class given is functional.
In test [4] the test system is Bacillus subtilis. In words: Antimicrobial activity against Bacillus subtilis ATCC 6051 by standard paper sensitivity disk-agar plate method. It is filed as functional, organism-based. The essentials:
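Paper disk on agar, disk diameter 6 mm.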

The species entered for test [5] is Oryctolagus cuniculus. In words: Stimulation of rabbit muscle actin polymerization by electron microscopy. The note with it: Muscle tissue. The method in brief: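 Samples of purified rabbit muscle actin with drug were examined by electron microscopy for filaments, in parallel with K+-induced controls. Low-speed centrifugation (20000g, 30 min, 22 °C) was used to test for bundled polymer.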

In test [6] the test system is CA46. Kind of test: Ratio of IC50 for rat kangaroo Ptk2 cells to IC50 for human CA46 cells.
Test [7] relates to PtK2. Kind of test: Effect on actin cytoskeleton in rat kangaroo PtK2 cells assessed as thickening in microfilament at 0.3 uM after 24 hrs by immunofluorescence analysis relative to untreated control. The note with it: Potorous tridactylus. It is filed as functional, cell-based. The essentials: as §1
Test [8] concerns Pseudomonas aeruginosa. Kind of test: Antimicrobial activity against Pseudomonas aeruginosa ATCC 10145 by standard paper sensitivity disk-agar plate method. The class given is functional, organism-based. The method in brief:
as §2

The test system of test [9] is Candida albicans. In words: Antimicrobial activity against Candida albicans ATCC 14053 at 100 ug/disk by standard paper sensitivity disk-agar plate method. It is filed as functional. The note with it: read-out: IZ. The essentials: (§3)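 Agar disk diffusion with paper disks 6 mm in diameter, dose per disk as in line.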
The subject of test [10] is CA46. In words: Cell cycle arrest in human CA46 cells assessed as accumulation at G2/M phase at 0.2 uM after 24 hrs using propidium iodide labeling by flow cytometry. The class given is functional. In general terms: A flow cytometer gives signals particle by particle.
In test [11] the test system is PtK2. In words: Effect on actin cytoskeleton in rat kangaroo PtK2 cells assessed as increase in binucleated cells at 0.3 to 3 uM after 24 hrs by immunofluorescence analysis. It is filed as functional, cell-based. The note with it: Potorous tridactylus. The essentials:
as §1

A short description of test [12]: Displacement of FITC-phalloidin from rabbit muscle actin polymer after 1 hr by fluorescence analysis. It is filed as tissue-based, Oryctolagus cuniculus, Muscle tissue. The method in brief:
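Rabbit muscle actin and FITC-phalloidin were incubated 1 h at 22 °C in monomer buffer with 2 µL PIB per 100 µL. Drugs in DMSO were added for another 1 h at 22 °C, then the mixture was centrifuged and supernatant fluorescence read. EC50 is the concentration giving 50% of the maximal phalloidin-induced increase.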

Test [13] is filed under the species Oryctolagus cuniculus. In words: Displacement of FITC-phalloidin from rabbit muscle actin polymer pretreated prior to FITC-phalloidin addition by fluorescence analysis. The note with it: Muscle tissue.
For test [14], the species on record is Oryctolagus cuniculus. Kind of test: Stimulation of rabbit muscle actin polymerization assessed as light scattering at 10 to 50 uM by fluorimetry. The note with it: Muscle tissue. The method in brief: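 90° light scattering at 400 nm, 22 °C. Background read for 3 min, then drug in DMSO added, mixed, and followed about 15 min. PIB (2.5 M KCl, 100 mM MgCl2, 50 mM ATP) used as reference inducer.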

Test [15] concerns PtK2. Kind of test: Effect on actin cytoskeleton in rat kangaroo PtK2 cells assessed as hairy appearance at 3 uM after 24 hrs by immunofluorescence analysis. The class given is functional, cell-based. The note with it: Potorous tridactylus. The method in brief: as §1
A short description of test [16]: Stimulation of rabbit muscle actin polymerization by centrifugation assay. It is filed as tissue-based, Oryctolagus cuniculus, Muscle tissue. The essentials: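 Purified rabbit muscle actin with drug under nonpolymerizing conditions (no exogenous K+). Polymer was separated by centrifugation and supernatant protein measured. EC50 is the concentration reducing supernatant protein by 50% compared with a drug-free control. Three independent experiments were averaged. Total incubation plus processing time was 2.5 h.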

Test [17] can be described thus: Antiproliferative activity against rat kangaroo PtK2 cells after 48 hrs. It is filed as cell-based. The note with it: Potorous tridactylus, PtK2, 48 h. The method in brief: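 PtK2 kidney cells (Potorous tridactylis) are an attached line. They were exposed to drug for 48 h, and cell protein was the read-out of growth. IC50 was taken from the concentration response.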

The test system of test [18] is CA46. In words: Antiproliferative activity against human CA46 cells after 24 hrs. The class given is functional, cell-based. The note with it: CA46, 24 h. The method in brief:
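CA46 Burkitt lymphoma cells are a suspension line. They were grown 24 h at 37 °C with drug, and cell number was the read-out. IC50 is the concentration giving 50% growth inhibition.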

Test [19] concerns Candida albicans. Kind of test: Antimicrobial activity against Candida albicans ATCC 14053 at 10 ug/disk by standard paper sensitivity disk-agar plate method. It is filed as functional. The note with it: read-out: IZ. The essentials:
as §3

Test [20] relates to Salmonella enterica subsp. enterica. Kind of test: Antimicrobial activity against Salmonella choleraesuis subsp. choleraesuis ATCC 14028 by standard paper sensitivity disk-agar plate method. It is filed as functional, organism-based. The essentials: as §2
Test [21] deals with PtK2. In words: Effect on actin cytoskeleton in rat kangaroo PtK2 cells assessed as thickening in microfilament at 1.0 uM after 24 hrs by immunofluorescence analysis relative to untreated control. It is filed as functional, cell-based. The note with it: Potorous tridactylus. The method in brief: as §1
The test system of test [22] is Staphylococcus aureus. Kind of test: Antimicrobial activity against Staphylococcus aureus ATCC 12600 by standard paper sensitivity disk-agar plate method. It is filed as functional, organism-based. The essentials: as §2
Test [23] has as its system PtK2. In words: Effect on actin cytoskeleton in rat kangaroo PtK2 cells assessed as hairy appearance at 10 uM after 24 hrs by immunofluorescence analysis. It is filed as functional, cell-based. The note with it: Potorous tridactylus. The method in brief: as §1
Test [24] relates to PtK2. Kind of test: Effect on actin cytoskeleton in rat kangaroo PtK2 cells assessed as retracted cytoplasm and spiky appearance at 3 uM after 24 hrs by immunofluorescence analysis. It is filed as functional, cell-based. The note with it: Potorous tridactylus. The essentials:
as §1

Test [25] relates to PtK2. Kind of test: Effect on actin cytoskeleton in rat kangaroo PtK2 cells assessed as reorganization and hypernucleation of actin assembly at 0.03 uM after 24 hrs by immunofluorescence analysis. The note with it: Potorous tridactylus. The class given is functional, cell-based. The method in brief:
as §1

The test system of test [26] is CA46. In words: Cell cycle arrest in human CA46 cells assessed as accumulation at G2/M phase at 1.0 uM after 24 hrs using propidium iodide labeling by flow cytometry. It is filed as functional. The essentials:
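CA46 human Burkitt lymphoma cells were treated with the drug for 24 h. Cellular DNA content was then labelled with propidium iodide and measured by flow cytometry. The read-out was the percentage of cells in G2/M phase, compared against an untreated control.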

In the case of `CC(=O)O[C@@H]1c2nc(cs2)C(=O)O[C@@H](CCCC(C)(Cl)Cl)[C@H](C)C(=O)O[C@@H](C(C)(C)O)c2nc(cs2)C(=O)OC1(C)C` [HECTOCHLORIN], the result in test [1], in test [7], in [11], in test [14], in [15] and in test [21] was Active. The outcome in test [23] was Active. Further, the result in test [2], in test [4], in [5], in test [8], in [13] and in test [20] was inactive. In addition, the result in test [22] was inactive. The concentration for 50% growth inhibition (GI50) – broadly, the concentration that inhibits growth by half – in [3] was found to be 5.1 µM. The “Ratio IC50” value in [6] is recorded as 10. For the same compound, in test [9], the zone of inhibition at 100 µg/disc was 16 mm. Further, the Activity in test [10] is given as 37%. The half-maximal effective concentration (EC50) (as a rule, the concentration giving half of the maximal effect) is above 60 µM in [12] and 20 µM in test [16]. In addition, the IC50 (usually the point on the concentration scale where inhibition reaches its midpoint) worked out at 0.3 µM in [17] and 0.02 µM in test [18]. Also, in test [19], the zone of inhibition at 10 µg/disc stood at 11 mm.
On to `C/C1=C\[C@H](C)C[C@H](C)OC(=O)C[C@H](c2ccc(O)cc2)NC(=O)[C@@H](Cc2c(Br)[nH]c3ccccc23)N(C)C(=O)[C@H](C)NC(=O)[C@@H](C)C1` [JASPAMIDE], for which the result in test [1], in test [24], in test [25], in test [11] and in test [14] was Active. In addition, the EC50 in test [12] is 6.5 µM. The IC50 in [17] turned out to be 0.3 µM; in test [18] it was 0.03 µM.
Consider `CC(C)[C@@H]1NC(=O)CNC(=O)[C@@H]2CSC(=N2)[C@H](C(C)(C)O)OC(=O)C(C)(C)[C@H](CCCC(C)(Cl)Cl)OC(=O)c2csc1n2` [LYNGBYABELLIN B], for which the result in test [1], in test [7], in test [11], in [15], in test [21] and in test [23] was Active. In test [16], this compound registered a concentration giving a half-maximal response (EC50) above 50 µM. Moreover, the IC50 in test [17] turned out to be 1 µM; in [18], 0.1 µM. Also, in test [26], the Activity was found to be 28%.
